# Experimental data taken from ChEMBL document CHEMBL4000211, “Discovery of novel polycyclic spiro-fused carbocyclicoxindole-based anticancer agents” (Eur J Med Chem, 2017).
# Calls of active or inactive are those of the source. The rule behind the calls is not given here.
# Key:
# HCT-116 [1] = assay: Induction of apoptosis in human HCT116 cells assessed as early apoptotic cells at 7.5 uM after 24 hrs by annexin V-FITC/propidium iodide staining-based flow cytometric method (reference value: 1.9%); format: functional
# HCT-116 [2] = assay: Cell cycle arrest in human HCT116 cells assessed as accumulation at sub G1 phase at 10 uM after 48 hrs by propidium iodide staining-based flow cytometric method (reference value: 0.86%); format: functional
# HCT-116 [3] = assay: Induction of apoptosis in human HCT116 cells assessed as nuclear condensation at 7.5 to 12.5 uM after 24 hrs by Hoechst 33342 staining-based fluorescence microscopic method; format: functional, cell-based
# In short: (§1)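 HCT116 cells (1×10⁵/well) cultured 24 h, then exposed to 0, 7.5, 10 or 12.5 μM (final) for 24 h. Rinsed in PBS, fixed in 75% ethanol and checked by inverted microscopy. Then stained with Hoechst 33342 (2 μg/mL in PBS) and scored for apoptotic nuclear morphology under fluorescence microscopy.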
# A2780/Taxol = assay: Antiproliferative activity against human A2780T cells after 48 hrs by MTT assay; format: functional, cell-based
# In short: (§2)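 Cells seeded at 3×10³/well and grown 24 h, then exposed 48 h to six final concentrations, twofold steps down from 30. MTT (5 mg/mL) was added for 2–4 h at 37 °C. Supernatant was removed, formazan dissolved in DMSO, and OD read at 570 nm. Results are given as IC50, or as percent inhibition where IC50 exceeds the top concentration. At least three runs.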
# HCT-116 [4] = assay: Cell cycle arrest in human HCT116 cells assessed as accumulation at G1 phase at 7.5 uM after 48 hrs by propidium iodide staining-based flow cytometric method (reference value: 40.75%); format: functional
# MCF7 = assay: Antiproliferative activity against human MCF7 cells after 48 hrs by MTT assay; format: functional, cell-based; details: MCF7, 48 h; in short: as §2
# A2780S [5] = assay: Antiproliferative activity against human A2780S cells at 7.5 uM after 48 hrs by MTT assay relative to control; format: functional; in short: as §2
# HCT-116 [6] = assay: Cell cycle arrest in human HCT116 cells assessed as accumulation at sub G1 phase at 7.5 uM after 24 hrs by propidium iodide staining-based flow cytometric method (reference value: 1.73%); format: functional
# HCT-116 [7] = assay: Cell cycle arrest in human HCT116 cells assessed as accumulation at G2 phase at 7.5 uM after 24 hrs by propidium iodide staining-based flow cytometric method (reference value: 26.10%); format: functional
# HCT-116 [8] = assay: Cell cycle arrest in human HCT116 cells assessed as accumulation at G2 phase at 7.5 uM after 48 hrs by propidium iodide staining-based flow cytometric method (reference value: 31.27%); format: functional
# HCT-116 [9] = assay: Cell cycle arrest in human HCT116 cells assessed as accumulation at sub G1 phase at 10 uM after 24 hrs by propidium iodide staining-based flow cytometric method (reference value: 1.73%); format: functional
# HCT-116 [10] = assay: Induction of apoptosis in human HCT116 cells assessed as late apoptotic cells at 12.5 uM after 48 hrs by annexin V-FITC/propidium iodide staining-based flow cytometric method (reference value: 1.06%); format: functional
# HCT-116 [11] = assay: Induction of apoptosis in human HCT116 cells assessed as viable cells at 12.5 uM after 48 hrs by annexin V-FITC/propidium iodide staining-based flow cytometric method (reference value: 95.05%); format: functional; details: HCT-116, 48 h, read-out: Activity
# In short: (§3)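 HCT116 cells seeded at 1×10⁶ cells/mL in 6-well plates for 24 h, then exposed to 0, 7.5, 10 or 12.5 μM for a further 24 h or 48 h. Cells washed twice in PBS, then stained with Annexin V-FITC plus PI (100 μg/mL stock) in binding buffer (10 mM HEPES, pH 7.4, 2.5 mM CaCl₂) for 30 min at room temperature in the dark. Early and late apoptotic fractions gated by flow cytometry.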
# HCT-116 [12] = assay: Induction of apoptosis in human HCT116 cells assessed as early apoptotic cells at 12.5 uM after 48 hrs by annexin V-FITC/propidium iodide staining-based flow cytometric method (reference value: 1.6%); format: functional
# A2780S [13] = assay: Antiproliferative activity against human A2780S cells after 48 hrs by MTT assay; format: functional, cell-based; in short: as §2
# HCT-116 [14] = assay: Cell cycle arrest in human HCT116 cells assessed as accumulation at S phase at 10 uM after 24 hrs by propidium iodide staining-based flow cytometric method (reference value: 36.43%); format: functional
# NCI-H1975 = assay: Antiproliferative activity against human NCI-H1975 cells after 48 hrs by MTT assay; format: functional, cell-based; details: NCI-H1975, 48 h; in short: as §2
# HCT-116 [15] = assay: Cell cycle arrest in human HCT116 cells assessed as accumulation at G2 phase at 10 uM after 24 hrs by propidium iodide staining-based flow cytometric method (reference value: 26.10%); format: functional
# HCT-116 [16] = assay: Induction of apoptosis in human HCT116 cells assessed as increase in cleaved caspase-3 level after 24 hrs by Western blot method; format: functional, cell-based
# In short: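 Treated HCT116 were lysed on ice in RIPA buffer with 1% protease inhibitor cocktail and spun 13000 g, 20 min, 4 °C. Protein was quantified by BCA. Equal protein was run on SDS-PAGE, blotted to PVDF, probed with primary and HRP secondary antibodies, and detected by enhanced chemiluminescence.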
# HCT-116 [17] = assay: Induction of apoptosis in human HCT116 cells assessed as viable cells at 7.5 uM after 24 hrs by annexin V-FITC/propidium iodide staining-based flow cytometric method (reference value: 93.48%); format: functional; details: HCT-116, 24 h, read-out: Activity; in short: as §3
# HCT-116 [18] = assay: Cell cycle arrest in human HCT116 cells assessed as accumulation at S phase at 7.5 uM after 48 hrs by propidium iodide staining-based flow cytometric method (reference value: 34.83%); format: functional
# HCT-116 [19] = assay: Induction of apoptosis in human HCT116 cells assessed as early apoptotic cells at 7.5 uM after 48 hrs by annexin V-FITC/propidium iodide staining-based flow cytometric method (reference value: 1.6%); format: functional
# HCT-116 [20] = assay: Induction of apoptosis in human HCT116 cells assessed as early apoptotic cells at 12.5 uM after 24 hrs by annexin V-FITC/propidium iodide staining-based flow cytometric method (reference value: 1.9%); format: functional
# HCT-116 [21] = assay: Induction of apoptosis in human HCT116 cells assessed as reduction in cell volume at 7.5 to 12.5 uM after 24 hrs by Hoechst 33342 staining-based fluorescence microscopic method; format: functional; in short: as §1
# HCT-116 [22] = assay: Cell cycle arrest in human HCT116 cells assessed as accumulation at G1 phase at 7.5 uM after 24 hrs by propidium iodide staining-based flow cytometric method (reference value: 43.79%); format: functional
# HCT-116 [23] = assay: Induction of apoptosis in human HCT116 cells assessed as nuclear fragmentation at 7.5 to 12.5 uM after 24 hrs by Hoechst 33342 staining-based fluorescence microscopic method; format: functional, cell-based; in short: as §1
# HCT-116 [24] = assay: Induction of apoptosis in human HCT116 cells assessed as cell shrinkage at 7.5 to 12.5 uM after 24 hrs by inverted microscopic method; format: functional, cell-based
# In short: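 HCT116 at 1×10⁵/well grown 24 h, then treated 24 h (0, 7.5, 10, 12.5). Cells rinsed in PBS and fixed in 75% ethanol. Morphology was examined by inverted microscopy, then cells were stained with Hoechst 33342 for fluorescence microscopy of nuclei.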
# HCT-116 [25] = assay: Cell cycle arrest in human HCT116 cells assessed as accumulation at sub G1 phase at 12.5 uM after 48 hrs by propidium iodide staining-based flow cytometric method (reference value: 0.86%); format: functional
structure (smiles),measurement,setting,value
C[C@@H]1Oc2ccc3ccccc3c2[C@@H]2[C@@H]1C=C(C=O)[C@@H](C)[C@]21C(=O)Nc2ccccc21,Activity,HCT-116 [1],3.78%
same,Activity,HCT-116 [2],32.93%
same,Activity,HCT-116 [3],Active
same,IC50,A2780/Taxol,23.4 µM
same,Activity,HCT-116 [4],49.85%
same,IC50,MCF7,16.2 µM
same,inhibition at 7.5 µM,A2780S [5],50 to 58.1%
same,Activity,HCT-116 [6],3.18%
same,Activity,HCT-116 [7],28.5%
same,Activity,HCT-116 [8],26.41%
same,Activity,HCT-116 [9],15.92%
same,Activity,HCT-116 [10],18.89%
same,viability at 12.5 µM,HCT-116 [11],28.6%
same,Activity,HCT-116 [12],47.17%
same,IC50,A2780S [13],7.91 µM
same,Activity,HCT-116 [14],7.13%
same,IC50,NCI-H1975,13.7 µM
same,Activity,HCT-116 [15],21.05%
same,Activity,HCT-116 [16],Dose-dependent effect
same,viability at 7.5 µM,HCT-116 [17],89.9%
same,Activity,HCT-116 [18],23.94%
same,Activity,HCT-116 [19],4.18%
same,Activity,HCT-116 [20],33.2%
same,Activity,HCT-116 [21],Active
same,Activity,HCT-116 [22],46.1%
same,Activity,HCT-116 [23],Active
same,Activity,HCT-116 [24],Active
same,Activity,HCT-116 [25],64.26%
